CaV13 ICDI inh: Primary screen for inhibitors of IQ motif and Ca2+-dependent inactivation inhibitor domain binding in CACNA1D, Förster resonance energy transfer in living cells, …; 0.098% of 340,000 active; HEK cells, CFP/YFP FRET ICDI-IQ, plate reader, 10 min; percent FRET-ratio fall versus neutral wells; inhibition, % at 12.3 µM;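 active = mean replicate inhibition of at least 30% and at least 1% of replicates passing that level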;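 also: 0% = median of the neutral control wells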
TWEAK Fn14 block: TWEAK-Fn14 signaling inhibition. TWEAK-stimulated Fn14 reporter cells, luciferase luminescence, 8 h. 2% of 360,000 active. AID 1159606. inhibition, % at 10 µM; in the data active = inhibition above about 50%
LGR2 antag: blocks bursicon-induced cAMP signaling via Drosophila LGR2 | HEK293 LGR2, CRE-luciferase, bursicon-stimulated, 4 h | inhibition, % at 9.99 µM | 0.35% of 380,000 active;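 active = drop in luminescence signal, shown as inhibition above about 50% in the replicate tests, limit read from the data, passing the limit was not always enough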;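 also: agonist challenge used bursicon conditioned medium at about half maximal strength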
TROY NFkB inh: TROY signaling inhibition. Q293 LMP1-TROYcd NF-kB luciferase reporter, 4 h. inhibition, % at 10 µM. 0.98% of 360,000 active;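 active = compounds whose plate-normalised and pattern-corrected inhibition of the luciferase reporter signal at the single screening dose is 50% or more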
Xi reactivation: reactivates the inactive X chromosome in mouse fibroblasts. 0.055% of 360,000 active. activation, % at 7.58 µM. XiGFP mouse fibroblasts, % GFP-positive cells imaging, 3 d; cells co-treated with 5-aza-dC sensitizer; scaled so ellipticine positive control = 100%. AID 743238;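 active = mean normalized replicate activation at least 10% and every replicate at or above 10%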;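 also: 0% = median of on-plate neutral control wells and 100% = ellipticine 6 µM median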
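System: SV40-immortalized XiGFP fibroblast cells, line 68-5-11 / Incubation: 3-day compound exposure, then 15 min fixation at room temperature / Compound: single concentration per compound, delivered by pin transfer / Buffer or medium: DMEM plus 5-aza-dC sensitizer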
* hit, by the source's call; ? = inconclusive; / = not tested or not shown. Shown are actives, neighbours in structure and some others; about 2% of the full set was active somewhere.

SMILES	CaV13 ICDI inh	TWEAK Fn14 block	LGR2 antag	TROY NFkB inh	Xi reactivation
CCCCSC(=S)NC1CCS(=O)(=O)C1 (configuration not stated)	-6	57*	25	16	0
CC(=O)c1c(C)[nH]c(C(=O)Nc2ccc(C)c(S(=O)(=O)N(C)C)c2)c1C	-4	-1	-33	-40	0
O=C(Nc1cccc(Oc2ccc(C(=O)O)c(C(=O)O)c2)c1)c1ccc(-c2ccccc2)cc1	-4	30	56*	-11	0
CC(=O)c1ccc2c(c1)OCCOCCOCCOCCOCCO2	-5	87*	9	-3	?
CCCSc1cc(NCCOC(=O)CCC)c([N+](=O)[O-])c2nonc12	-4	21	6	19	2
Cc1ccccc1NC(=O)c1nc(S(C)(=O)=O)ncc1Cl	-3	14	5	29	0
Cc1cc(O)c(C2=Nc3ccccc3SC(c3ccc(Cl)cc3)C2)c(=O)o1 (configuration not stated)	-17	77*	37	75*	0
CCN1CCN(c2cc3c(cc2F)c(=O)c(C(=O)O)cn3C2CC2)CC1	-5	60*	-15	-9	0
CCOC(=O)c1sc(Nc2ccccc2Cl)nc1C	-16	-40	-108	-51	/
CCC(=O)N[C@@H]1CC[C@@H](CCn2cc(C3CC3)nn2)O[C@@H]1CO	/	/	2	/	-1
CNC[C@@H]1Oc2c(NC(=O)Nc3c(C)noc3C)cccc2C(=O)N([C@@H](C)CO)C[C@H]1C	/	/	4	/	0
CCN(c1ccccc1)S(=O)(=O)c1ccc(NC(=O)c2nc(S(C)(=O)=O)ncc2Cl)cc1	/	88*	/	70*	/
CC(C)(C)n1ncc2c(=O)n(CC(=O)OCc3ccccc3)cnc21	-5	99*	93*	87*	/
COc1ccc(-c2ccccc2[C@H]2[C@@H](C#N)N(C(=O)C3CCCC3)[C@@H]2CO)cc1	/	/	-8	/	0
CC(=O)N(C)C[C@H]1Oc2cc(C#CCN(C)C)ccc2S(=O)(=O)N([C@H](C)CO)C[C@@H]1C	/	/	-10	/	-1
CN(Cc1cccs1)c1ncnc2sccc12	-4	13	/	25	/
CCOc1ccc(NC(=O)CN2CCN(C(=O)C3CCCO3)CC2)cc1 (configuration not stated)	/	93*	8	-4	0
CCOC(=O)C(=NC(C)CC)NNc1cccc(C(F)(F)F)c1 (configuration not stated)	-2	58*	2	0	0
O=C(C[C@H]1CC[C@@H](NC(=O)c2ccccc2)[C@H](CO)O1)NCc1ccc(Oc2ccccc2)cc1	/	/	19	/	0
S=c1[nH]cnc2scc(-c3ccc(Cl)cc3)c12	-13	26	8	68*	0
N#Cc1c(-c2ccccc2)nc(SCc2ccc(Cl)cc2)[nH]c1=O	-5	-14	-7	51*	0
O=S(=O)(/C(=C\c1ccc(C(F)(F)F)cc1)c1nc2ccccc2[nH]1)c1ccccc1	/	100*	/	54*	/
O=C(Nc1ccc(CN2CCOCC2)cc1)c1ccc(Br)o1	-2	3	-31	-49	0
CN=CC1=C(O)c2ccccc2C1=O	-7	-5	/	30	/
Cc1cccn2c(=O)c(/C=C(\C#N)C(N)=O)c(Oc3ccccc3)nc12	38*	-11	11	-18	0
Cc1ccc2nc(-c3ccc(NC(=S)NC(=O)C(C)C)cc3)sc2c1	-8	-10	/	-21	/
Cc1cc(C)cc(Nc2nc3c(S(=O)(=O)c4ccccc4)nnn3c3ccccc23)c1	-1	-21	/	7	0
Cn1c(=O)c(C#N)c(-c2ccc(F)cc2)c2cc(C(=O)c3cc(Cl)cc(Cl)c3O)cnc21	-5	57*	9	67*	?
CCCS(=O)(=O)NC(=O)C1(C)CCN(C(=O)c2ccc(F)cc2Cl)C1 (configuration not stated)	/	20	/	5	/
